According to the RNAGym collection of RNA variant scans (doi:10.1126/science.aae0568):
Fewer inactive variants are shown than the library holds.

B1: tRNA (parent)
chain: GUUCCGUUGGCGUAAUGGUAACGCGUCUCCCUCCUAAGGAGAAGACUGCGGGUUCGAGUCCCGUACGGAACG

Variants of: B1
Test: yeast fitness relative to wild type (ratio to wild type); higher = fitter; tRNA-Arg(CCU), competitive growth, 37 C, YPD
How it was run: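 A pool of Saccharomyces cerevisiae strains, each with a tRNA-Arg(CCU) gene variant at the native genomic locus, was competed in YPD at 37°C for 24 hours across six parallel replicates. The variants had been chemically synthesised at a 3% per-site mutation rate over 69 sites, and gene amplicons before and after competition were read by 100-nucleotide paired-end sequencing. Darwinian fitness relative to wild type rested on changes in genotype frequencies. Genotypes required ≥ 100 starting reads, and estimates < 0.5 were set to 0.5.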

Going from GUUCCGUUGGCGUAAUGGUAACGCAUCUCCUUCCUACGGAGAAGACUGCGGGUUCGAGUCCCGUACGUAACG to GUUCCGUUGGCGUAAUGGUAACGCAUCUCCCUCGUAAGGAGAAGACUGCGGGUUCGAGUCCCGUACGGAACG, the yeast fitness rises from ≤ 0.5 to 0.726.

Going from GUUCCGUUGGCGUAAUGGUAACGCAUCUCCCUUCUAAGGAGAAGUCUGCGGGUUCGAGUGCCGUACGGAACG to GUUCCGUUGGCGUAAUGGUAACGCAUCUCCCUCCUAAGGAGAAGACUGCAGGUUCGAGUCCCCUACGGAACG, the yeast fitness rises from ≤ 0.5 to 0.641.

Going from GUUCCGUUGGCGUAAUGGUAACGCAUCUCCCUCCUAAGGAGAAGACUGCGGAUUCGAGUCCCGUAUGGAACG to GUUCCGUUGGCGUAAUGGUAACGCAUCUCCCUCCUAAGGAGAAGACUGUGGGUUCGAGUCCCGCACGGAACG, the yeast fitness rises from 0.637 to 0.782.

GUUCCGUUGGCGUAAUGGUAACGCAUCUCCCUCCUAAGGAGAAGACUCCGGCUUUGAGUCCCGUACGGAACG and GUUCCGUUGGCGUAAUGGUAACGCAUCUCCUUCCUAAGGAGGAGACUGCGGGUUCGAGUCCUGUACGGCACG cannot be ordered by yeast fitness: ≤ 0.5 for the first, ≤ 0.5 for the second.

Compared with GUUCCGUUGGCGUAAUGGUAACGCAUCUCCCUCCUAAGGAGAAGACUGCGGGUUCGAGUCCAGUACGGAUCG, GUUCCGUUGGCGUAAUGGUAACGCAUCUCCCUCCUAAGGAGAAGACUACGGGUUCGAGUCCCGUACGGACCG is higher in yeast fitness: 0.678 for the first, 1.13 for the second.

GUUCCGUUGGCGUAAUGGUAACGCAUCUCCCUCAUAAGGAGAAGACCGCGGGUUCGAGUCCCGUACGGAACG and GUUCCGUUGGCGUAAUGGUAACGCAUCUCCCUCCUAAGAAGAAGACUGCGGAUUCGAGUCCCGUACGGAACG cannot be ordered by yeast fitness: ≤ 0.5 for the first, ≤ 0.5 for the second.

First: GUUCCGUUGGCGUAAUGGUAACGCAUCUCCCUCCUAAGGAGAAGACUGCGGGUUCGAGUCGCGUACGGAACG
Second: GUUCCGUUGGCGUAAUGGUAACGCAUCUCCCUCCUAAGGAGAAGACUGCGGGUUCGAGUCUCGUACGGAACG
The yeast fitness of the first is lower: 0.679 for the first, 0.971 for the second.

Compared with GUUCCGUUGGCGUAAUGGUAACGCAUCUCCCUCCUAAGGAGAAGACUGCGGGUUCGAGUCACGUACGGAACG, GUUCCGUUGGCGUAAUGGUAACGCAUCUCCCUCCUAAGGAGAAGACUGCAGGUUAGAGUCCCGUAAGGAACG is lower in yeast fitness: 0.595 for the first, ≤ 0.5 for the second.

Compared with GUUCCGUUGGCGUAAUGGUAACGCAUCUCCCUCCUAAGGAGAAGACUGCGGGUUCAAGUCCCGUACGGAACG, GUUCCGUUGGCGUAAUGGUAACGCAUCUCCCUGCUAAGGAGGAGACUGCAGGUUCGAGUCCCGUACGGAACG is lower in yeast fitness: 0.919 for the first, 0.596 for the second.

Going from GUUCCGUUGGCGUAAUGGUAACGCAUCUCCCUCCUAAGGAGAAGACUGCGGGUUCGAGUACCGUACGGAACG to GUUCCGUUGGCGUAAUGGUAACGCAUCUCCCUCCUAAGGAGAAGACUGCGGGUUCGAGUGCCGUACGGAACG, the yeast fitness rises from 0.66 to 0.718.

GUUCCGUUGGCGUAAUGGUAACGCAUCUCCUUCCUAACGAGAAGACUGCGGGUUCGAGUCCCGUCCGAUACG and GUUCCGUUGGCGUAAUGGUAACGCAUCUCCCUCGUAAGGAGAAGACUGCGGGUACGAGUCCCGUUCGGAACG cannot be ordered by yeast fitness: ≤ 0.5 for the first, ≤ 0.5 for the second.

Going from GUUCCGUUGGCGUAAUGGUAACGCAUCUCCCUCCUAAGGAGAAGAUUGCGGGUUCGUGUCCCGUACGGAACG to GUUCCGUUGGCGUAAUGGUAACGCAUCUCCCUCCUAAGGAGAAGACUGUGGGUUCGAGUCCCGUGCGGACCG, the yeast fitness falls from 0.965 to ≤ 0.5.

Going from GUUCCGUUGGCGUAAUGGUAACGCAUCUCCCUCCUAAGGAGAAGAAUGCGGCUUCGAGUCCCGUACGGAACG to GUUCCGUUGGCGUAAUGGUAACGCAUCUCCCUCCUAAGGAGAAGACUCGGGGUUCGAGUCCCGUACGGAACG, the yeast fitness falls from 0.615 to ≤ 0.5.

Going from GUUCCGUUGGCGUAAUGGUAACGCAUCUCCCUCUUAAGGAGAUGACUGCGGGUUCAAGUCCCGUACGGAACG to GUUCCGUUGGCGUAAUGGUAACGCAUCUCCCUCCUAAGGAGAAGACUCCGGGUUCGAGUCCCGUACGGAACG, the yeast fitness rises from ≤ 0.5 to 1.14.

Compared with GUUCCGUUGGCGUAAUGGUAACGCAUCUCCCUACUAAGGGGAAGACUGCGGGUUCGAGUCCCGUACGGAACG, GUUCCGUUGGCGUAAUGGUAACGCAUCUCCCUUCUAAGGAGAAGACUGCGGGUUCGAGUCCAGUACGGACCG is lower in yeast fitness: 0.544 for the first, ≤ 0.5 for the second.

Going from GUUCCGUUGGCGUAAUGGUAACGCAUCUCCCUCCUAAGGAGAAGACUGCGGGUUGGAGUCCCGUACGGAACG to GUUCCGUUGGCGUAAUGGUAACGCAUCUCCCUCCUAAGGAAAAGACUGCGGGUUCGAGUCCCGUACGGACCG, the yeast fitness rises from 0.681 to 0.714.

Going from GUUCCGUUGGCGUAAUGGUAACGCAUCUCCCUCCUAACGAGAAGACUGCGGGUUCGAGUCCCGUACGGAACG to GUUCCGUUGGCGUAAUGGUAACGCAUCUCCCUCCUAAGGAGAAGACUGCGGGUUCGAGUAACAUACGGAACG, the yeast fitness falls from 0.775 to 0.75.

First: GUUCCGUUGGCGUAAUGGUAACGCAUCUCCCUCCUAAGGACAAGACUGCGGGUUCGAGUCCCGUACGGAACG
Second: GUUCCGUUGGCGUAAUGGUAACGCAUCUCCCUCCUAAGGAGAAGACUGCGAGUUCGAGUCCCGUACGGAACG
The yeast fitness of the first is higher: 0.974 for the first, 0.861 for the second.

In the case of GUUCCGUUGGCGUAAUGGUAACGCAUCUCCCUCCUAAGGAAAAGAGUGCAGGUUCGAGUCCAGUACGGAACG, the yeast fitness is reported as ≤ 0.5.
